Laboratory results published in ChEMBL document CHEMBL1124440, “Resolved N,N-dialkylated 2-amino-8-hydroxytetralins: stereoselective interactions with 5-HT1A receptors in the brain” (J Med Chem, 1989).

Tests used:
Rattus norvegicus [1] = assay: No of rats exhibiting 5-HT motor syndrome tested in reserpinized rats at a subcutaneous dose of 10 umol/kg; 0 rats out of 2 showed activity; format: functional
[2] = molecular target: T1, Tryptophan 5-hydroxylase 1 (Rattus norvegicus) (UniProt P09810); assay: Compound was tested for its effect on NSD 1015 induced accumulation of 5-HTP(ng/g) in rats in corpus striatum at a dosage of 10 umol/kg; format: functional
T1 sequence (whole entry): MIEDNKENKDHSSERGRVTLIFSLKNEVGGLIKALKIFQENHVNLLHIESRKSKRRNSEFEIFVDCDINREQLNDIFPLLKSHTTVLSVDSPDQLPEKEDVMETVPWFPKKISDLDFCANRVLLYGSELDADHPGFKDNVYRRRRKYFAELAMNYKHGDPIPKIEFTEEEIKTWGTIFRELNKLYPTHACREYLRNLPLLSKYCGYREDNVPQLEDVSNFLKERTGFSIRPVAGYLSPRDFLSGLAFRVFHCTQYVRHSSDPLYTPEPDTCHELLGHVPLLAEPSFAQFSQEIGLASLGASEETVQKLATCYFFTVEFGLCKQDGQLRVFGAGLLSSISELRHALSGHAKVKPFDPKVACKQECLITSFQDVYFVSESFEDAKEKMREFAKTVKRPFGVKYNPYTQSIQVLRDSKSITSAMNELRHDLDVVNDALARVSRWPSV
How it was run: (§1)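 Rats given test drug s.c. in the neck as hydrochloride (5 mL/kg), not reserpine-pretreated; 30 min later NSD 1015 (60 mg/kg, i.e. 287 μmol/kg sc), killed 30 min after that. Brain regions dissected. 5-HTP measured by ion-pair reversed-phase HPLC with electrochemical detection. Mean ± SEM, n = 15 controls, 3–5 per dose; ANOVA with Dunnett's t test vs controls.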

[3] = molecular target: T1, Tryptophan 5-hydroxylase 1 (Rattus norvegicus); assay: Compound was tested for its effect on NSD 1015 induced accumulation of 5-HTP(ng/g) in rats in corpus striatum at a dosage of 100 umol/kg; format: functional, tissue-based; how it was run: as §1
[4] = molecular target: T1, Tryptophan 5-hydroxylase 1 (Rattus norvegicus); assay: Compound was tested for its effect on NSD 1015 induced accumulation of 5-HTP(ng/g) in rats in limbic system at a dosage of 32 umol/kg; format: functional, tissue-based; how it was run: as §1
[5] = molecular target: T1, Tryptophan 5-hydroxylase 1 (Rattus norvegicus); assay: Compound was tested for its effect on NSD 1015 induced accumulation of 5-HTP(ng/g) in rats in corpus striatum at a dosage of 32 umol/kg; format: functional, tissue-based; how it was run: as §1
[6] = molecular target: T1, Tryptophan 5-hydroxylase 1 (Rattus norvegicus); assay: Compound was tested for its effect on NSD 1015 induced accumulation of 5-HTP(ng/g) in rats in limbic system at a dosage of 100 umol/kg; format: functional, tissue-based; how it was run: as §1
[7] = molecular target: T1, Tryptophan 5-hydroxylase 1 (Rattus norvegicus); assay: Approximate dose levels for a half maximal reduction of 5-HTP levels; format: functional; how it was run: as §1
[8] = molecular target: T2, 5-hydroxytryptamine receptor 1A (Rattus norvegicus, UniProt P19327); assay: Concentration of compound required to inhibit cortical 5-hydroxytryptamine 1A receptor binding sites in rat brain was evaluated; format: tissue-based
T2 sequence (P19327 whole entry): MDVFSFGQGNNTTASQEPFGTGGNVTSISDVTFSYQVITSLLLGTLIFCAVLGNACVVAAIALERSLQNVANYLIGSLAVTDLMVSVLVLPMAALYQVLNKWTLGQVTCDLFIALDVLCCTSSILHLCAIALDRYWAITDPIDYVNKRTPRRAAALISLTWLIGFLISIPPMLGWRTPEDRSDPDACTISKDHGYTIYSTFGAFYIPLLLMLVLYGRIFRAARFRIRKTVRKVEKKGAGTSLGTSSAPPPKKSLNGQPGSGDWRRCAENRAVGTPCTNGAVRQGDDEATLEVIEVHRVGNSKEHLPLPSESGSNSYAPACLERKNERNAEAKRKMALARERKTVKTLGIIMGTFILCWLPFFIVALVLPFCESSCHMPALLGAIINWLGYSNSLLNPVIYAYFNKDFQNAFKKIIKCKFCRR

[9] = molecular target: T1, Tryptophan 5-hydroxylase 1 (Rattus norvegicus); assay: Compound was tested for its effect on NSD 1015 induced accumulation of 5-HTP in rats in corpus striatum at a dosage of 3.2 umol/kg; format: functional; how it was run: as §1
[10] = molecular target: T1, Tryptophan 5-hydroxylase 1 (Rattus norvegicus); assay: Compound was tested for its effect on NSD 1015 induced accumulation of 5-HTP(ng/g) in rats in limbic system at a dosage of 10 umol/kg; format: functional, tissue-based; how it was run: as §1
Rattus norvegicus [11] = assay: No of rats exhibiting 5-HT motor syndrome tested in reserpinized rats at a subcutaneous dose of 32 umol/kg; 0 rats out of 4 showed activity; format: functional
Rattus norvegicus [12] = assay: No of rats exhibiting 5-HT motor syndrome tested in reserpinized rats at a subcutaneous dose of 100 umol/kg; 4 rats out of 4 showed activity; format: functional
[13] = molecular target: T1, Tryptophan 5-hydroxylase 1 (Rattus norvegicus); assay: Compound was tested for its effect on NSD 1015 induced accumulation of 5-HTP(ng/g) in rats in limbic system at a dosage of 3.2 umol/kg; format: functional, tissue-based; how it was run: as §1
Rattus norvegicus [14] = assay: No of rats exhibiting 5-HT motor syndrome tested in reserpinized rats at a subcutaneous dose of 10 umol/kg; 0 rats out of 4 showed activity; format: functional
Rattus norvegicus [15] = assay: No of rats exhibiting 5-HT motor syndrome tested in reserpinized rats at a subcutaneous dose of 32 umol/kg; 4 rats out of 4 showed activity; format: functional
[16] = molecular target: T1, Tryptophan 5-hydroxylase 1 (Rattus norvegicus); assay: Compound was tested for its effect on NSD 1015 induced accumulation of 5-HTP(ng/g) in rats in corpus striatum at a dosage of 1.0 umol/kg; format: functional; how it was run: as §1
Rattus norvegicus [17] = assay: No of rats exhibiting 5-HT motor syndrome tested in reserpinized rats at a subcutaneous dose of 0.32 umol/kg; 4 rats out of 4 showd activity; format: functional
[18] = molecular target: T1, Tryptophan 5-hydroxylase 1 (Rattus norvegicus); assay: Compound was tested for its effect on NSD 1015 induced accumulation of 5-HTP in rats in corpus striatum at a dosage of 0.32 umol/kg; format: functional, tissue-based; how it was run: as §1
Rattus norvegicus [19] = assay: No of rats exhibiting 5-HT motor syndrome tested in reserpinized rats at a subcutaneous dose of a. 0.1 umol/kg; 0 rats out of 4 showed activity; format: functional
[20] = molecular target: T1, Tryptophan 5-hydroxylase 1 (Rattus norvegicus); assay: Compound was tested for its effect on NSD 1015 induced accumulation of 5-HTP(ng/g) in rats in limbic system at a dosage of 0.032 umol/kg; format: functional; how it was run: as §1
[21] = molecular target: T1, Tryptophan 5-hydroxylase 1 (Rattus norvegicus); assay: Compound was tested for its effect on NSD 1015 induced accumulation of 5-HTP(ng/g) in rats in limbic system at a dosage of 0.10 umol/kg; format: functional, tissue-based; how it was run: as §1
[22] = molecular target: T1, Tryptophan 5-hydroxylase 1 (Rattus norvegicus); assay: Compound was tested for its effect on NSD 1015 induced accumulation of 5-HTP(ng/g) in rats in corpus striatum at a dosage of 0.032 umol/kg; format: functional; how it was run: as §1
[23] = molecular target: T1, Tryptophan 5-hydroxylase 1 (Rattus norvegicus); assay: Compound was tested for its effect on NSD 1015 induced accumulation of 5-HTP(ng/g) in rats in limbic system at a dosage of 0.32 umol/kg; format: functional, tissue-based; how it was run: as §1
[24] = molecular target: T1, Tryptophan 5-hydroxylase 1 (Rattus norvegicus); assay: Compound was tested for its effect on NSD 1015 induced accumulation of 5-HTP(ng/g) in rats in limbic system at a dosage of 1.0 umol/kg; format: functional, tissue-based; how it was run: as §1
Rattus norvegicus [25] = assay: No of rats exhibiting 5-HT motor syndrome tested in reserpinized rats at a subcutaneous dose of 1.0 umol/kg; 3 rats out of 3 showed activity; format: functional
[26] = molecular target: T1, Tryptophan 5-hydroxylase 1 (Rattus norvegicus); assay: Compound was tested for its effect on NSD 1015 induced accumulation of 5-HTP in rats corpus striatum at a dosage of 0.10 umol/kg; format: functional, tissue-based; how it was run: as §1
[27] = molecular target: T1, Tryptophan 5-hydroxylase 1 (Rattus norvegicus); assay: Compound was tested for its effect on NSD 1015 induced accumulation of 5-HTP in rats corpus striatum at a dosage of 10 umol/kg; format: functional, tissue-based; how it was run: as §1
[28] = molecular target: T1, Tryptophan 5-hydroxylase 1 (Rattus norvegicus); assay: Compound was tested for its effect on NSD 1015 induced accumulation of 5-HTP(ng/g) in rats in corpus striatum at a dosage of 3.2 umol/kg; format: functional; how it was run: as §1
Rattus norvegicus [29] = assay: No of rats exhibiting 5-HT motor syndrome tested in reserpinized rats at a subcutaneous dose of 10 umol/kg; 0 rats out of 3 showed activity; format: functional
[30] = molecular target: T1, Tryptophan 5-hydroxylase 1 (Rattus norvegicus); assay: Compound was tested for its effect on NSD 1015 induced accumulation of 5-HTP in rats in corpus striatum at a dosage of 32 umol/kg; format: functional, tissue-based; how it was run: as §1
Rattus norvegicus [31] = assay: No of rats exhibiting 5-HT motor syndrome tested in reserpinized rats at a subcutaneous dose of 3.2 umol/kg; 0 rats out of 3 showed activity; format: functional

CN(C)[C@H]1CCc2cccc(O)c2C1
Activity (Rattus norvegicus [1]): 0
Activity [2]: 69 ng/g
Activity [3]: 45 ng/g
Activity [4]: 128 ng/g
Activity [5]: 66 ng/g
Activity [6]: 85 ng/g
ED50 [7]: 20 µmol/kg
IC50 [8]: 675 nM
Activity [9]: 107 ng/g
Activity [10]: 162 ng/g
Activity (Rattus norvegicus [11]): 0
Activity (Rattus norvegicus [12]): 4
Activity [13]: 178 ng/g

CCCCN(CCCC)[C@@H]1CCc2cccc(O)c2C1
Activity [2]: 80 ng/g
Activity (Rattus norvegicus [14]): 0
Activity [4]: 106 ng/g
Activity [5]: 63 ng/g
ED50 [7]: 20 µmol/kg
IC50 [8]: 109 nM
Activity [10]: 145 ng/g
Activity (Rattus norvegicus [15]): 4

CCN(CC)[C@@H]1CCc2cccc(O)c2C1
Activity [16]: 47 ng/g
Activity (Rattus norvegicus [17]): 4
Activity [18]: 50 ng/g
ED50 [7]: 0.05 µmol/kg
Activity (Rattus norvegicus [19]): 0
IC50 [8]: 9.65 nM
Activity [20]: 131 ng/g
Activity [21]: 110 ng/g
Activity [22]: 87 ng/g
Activity [23]: 70 ng/g
Activity [24]: 72 ng/g
Activity (Rattus norvegicus [25]): 3
Activity [26]: 68 ng/g

CCCCN(CCCC)[C@H]1CCc2cccc(O)c2C1
Activity [4]: 112 ng/g
Activity [27]: 52 ng/g
ED50 [7]: 5 µmol/kg
IC50 [8]: 46.2 nM
Activity [28]: 90 ng/g
Activity [10]: 95 ng/g
Activity (Rattus norvegicus [29]): 0
Activity [30]: 45 ng/g
Activity (Rattus norvegicus [31]): 0
Activity (Rattus norvegicus [15]): 4
Activity [13]: 168 ng/g
